Compound activity (PubChem)
Rows were chosen to be rich in hits. Some 3.7% of all compounds tested hit in one or more screens of this group.
aDG glyco up – increases alpha dystroglycan glycosylation; 360,000 tested, 0.22% active; activation, % at 10 µM; AID 624168; Pro5-aDG cells, alpha-DG glycosylation AlphaScreen (IIH6); 0% Pro5, 100% B10-LARGE cell signal;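 active = activation of at least 8% versus controls, or a plate z-score of at least 8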;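 note: Pro5 are CHO cells carrying HIG-tagged alpha-DG that lacks glycosylation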
proCasp3 act – procaspase-3 (human) activation. P42574. recombinant procaspase-3 D3A, Ac-DEVD-pNA absorbance 405 nm. activation, % at 8.5 µM. 330,000 tested, 0.11% active;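 active = activation above the mean of all tested compounds plus 3 SD, cut at about 21% in these data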
Target sequence (P42574 whole entry D9A/D28A/D175A): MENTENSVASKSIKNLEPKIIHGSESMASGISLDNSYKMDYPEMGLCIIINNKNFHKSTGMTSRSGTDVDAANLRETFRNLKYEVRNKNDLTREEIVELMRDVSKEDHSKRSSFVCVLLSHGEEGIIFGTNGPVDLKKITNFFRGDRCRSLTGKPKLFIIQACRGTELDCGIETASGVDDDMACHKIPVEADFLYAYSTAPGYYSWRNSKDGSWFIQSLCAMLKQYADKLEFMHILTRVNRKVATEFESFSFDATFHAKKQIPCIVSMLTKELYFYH
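Assay system: Autoprocessing-dead procaspase-3 D3A mutant enzyme; also added: Ac-DEVD-pNA; doses: one concentration, 8.5 µM nominal, 0.8% DMSO; times: 1 h compound preincubation, 2 h substrate hydrolysis at 25 °C; technique: 405 nm absorbance of p-nitroaniline, reads at 0 and 120 min; measure: % activation between DMSO and enzyme-spiked controls; repeats: single replicate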
MPTP block – blocks calcium-induced mitochondrial swelling; AID 602449; isolated mouse mitochondria, Ca2+ swelling absorbance, 30 min; inhibition, % at 10 µM; 360,000 tested, 1.4% active;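 active = inhibition of 50% or more, scaled per plate between neutral and stimulator controls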
NR3A LBD binder – modulators (binders) of human NR3A ligand-binding domain. NR3A LBD differential scanning fluorimetry, Tm shift; 0% = protein alone, 100% = glycine-bound protein. 340,000 tested, 2.5% active. AID 1259313. Tm shift relative to glycine control, % at 25 µM;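 active = melting temperature shift of at least 10% of the positive control shift, at one fixed dose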
procasp7 counter – counter-screen for procaspase-3 activators: activators of human procaspase-7; P55210; recombinant procaspase-7, Ac-DEVD-pNA absorbance 405 nm; D23A/D198A/D206A triple mutant, cannot self-cleave; scale: DMSO 0, 5 µM enzyme 100; activation, % at 8.5 µM; 330,000 tested, 0.093% active; AID 463210;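 active = percent activation above the screen-wide mean plus 3 SD, cut at about 25% in these data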
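Test system: Procaspase-7 triple mutant (PC-7 D3A). Also added: Ac-DEVD-pNA substrate, 400 µM as added. Schedule: 1 h enzyme–compound preincubation and 2 h substrate reaction, both 25 °C. Signal: p-Nitroaniline absorbance at 405 nm, read at 0 and 120 min. Control set: low DMSO alone, high DMSO plus 5 µM PC-7.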
MPTP counter – mitochondrial membrane potential, counter-screen | inhibition, % at 10 µM | AID 624504 | shares compounds with MPTP block | isolated mitochondria, Rhodamine 123 fluorescence | 5,000 tested, 78% active; in the data active = inhibition above about 22%
Hits are given with their value.

`CS(=O)(=O)N(CC(=O)NCc1ccncc1)c1cc(Cl)ccc1Cl` gave aDG glyco up inactive, proCasp3 act inactive, MPTP block inactive, NR3A LBD binder inactive and procasp7 counter inactive.
Screening c1ccc(-c2csc3ncnc(NCc4ccccn4)c23)cc1 returned aDG glyco up inactive, proCasp3 act inactive, MPTP block 62.0, NR3A LBD binder inactive, procasp7 counter inactive and MPTP counter 33.4.
Screening Clc1ccc(Nc2ncnc3ccc(Br)cc23)cc1 returned aDG glyco up inactive, proCasp3 act inactive, MPTP block 86.6, NR3A LBD binder inactive, procasp7 counter inactive and MPTP counter 87.4.
For COc1cccc(/C=N/Nc2snc(SC)c2C#N)c1O the results were aDG glyco up inactive, proCasp3 act inactive, MPTP block 99, NR3A LBD binder 30, procasp7 counter inactive and MPTP counter 86.
Screening Cc1cccc(NC(=O)CSc2nc3ccccc3nc2N2CCCC2)c1C returned aDG glyco up inactive, proCasp3 act inactive, MPTP block inactive, NR3A LBD binder inactive and procasp7 counter inactive.
For O=C(/C=C/c1ccccc1)NC(NC(=S)Nc1ccc(Cl)cc1)C(Cl)(Cl)Cl (configuration not stated) the results were aDG glyco up inactive, proCasp3 act inactive, MPTP block 98.7, NR3A LBD binder 24.6, procasp7 counter inactive and MPTP counter 58.0.
Screening COc1cccc(OCC(=O)NNC(=S)Nc2ccc(Cl)cc2Cl)c1 returned aDG glyco up inactive, proCasp3 act inactive, MPTP block 67.8, NR3A LBD binder inactive, procasp7 counter inactive and MPTP counter 99.2.
`N#Cc1c(-c2ccc(F)cc2)c(-c2ccc(F)cc2)nn(CCO)c1=O` gave aDG glyco up inactive, MPTP block inactive and NR3A LBD binder inactive.
Screening CC(=O)NC(CCS(C)(=O)=O)C(=O)Nc1cc(Cl)ccc1Cl (configuration not stated) returned aDG glyco up inactive, proCasp3 act inactive, MPTP block inactive, NR3A LBD binder inactive and procasp7 counter inactive.
For O=C1C=CC(O)C2(CO)OC12 (configuration not stated) the results were aDG glyco up inactive and MPTP block inactive.
CN(C)c1ccc(N=C/C=C2/N(C)c3ccccc3C2(C)C)cc1 was read as aDG glyco up inactive, MPTP block 82, NR3A LBD binder inactive and MPTP counter 52.
For COC(=O)c1ccc(NC(=S)NC2CC3CCC2C3)cc1 (configuration not stated) the results were aDG glyco up inactive, proCasp3 act inactive, MPTP block 101.4, NR3A LBD binder inactive, procasp7 counter inactive and MPTP counter 91.0.
C/C(CC(=O)Nc1ccc(Cl)c(C(F)(F)F)c1)=N\NC(=O)c1ccccc1O was read as aDG glyco up inactive, proCasp3 act inactive, MPTP block 98.5, NR3A LBD binder 23.8, procasp7 counter inactive and MPTP counter 69.9.
CC1Oc2ccccc2OC1(O)c1ccc2ccccc2n1 (configuration not stated) was read as aDG glyco up inactive, proCasp3 act inactive, MPTP block inactive, NR3A LBD binder inactive and procasp7 counter inactive.
Screening O=C(Nc1cccc(S(=O)(=O)Nc2ccccc2F)c1)c1ccc2ccccc2n1 returned aDG glyco up inactive, proCasp3 act inactive, MPTP block inactive, NR3A LBD binder inactive and procasp7 counter inactive.
Screening O=C(OCc1c(-c2ccccc2)ncc2ccccc12)c1cccc(Br)c1 returned aDG glyco up inactive, proCasp3 act inactive, MPTP block inactive, NR3A LBD binder inactive and procasp7 counter inactive.
`CC(C)c1ccc(/C=N/NC(=O)c2cccc(Cl)c2)cc1` gave aDG glyco up inactive, proCasp3 act inactive, MPTP block 74, NR3A LBD binder inactive, procasp7 counter inactive and MPTP counter 65.
For CC1CN(C)C(C)CC1OC(=O)C(c1ccccc1)c1ccccc1 (configuration not stated) the results were aDG glyco up inactive, proCasp3 act inactive, MPTP block inactive, NR3A LBD binder inactive and procasp7 counter inactive.
For O=C(Cc1cccc(NC(=O)C2CCCN(C(=O)c3ccccc3)C2)c1)Nc1ccc(C(=O)N2CCOCC2)cc1 (configuration not stated) the results were aDG glyco up inactive, MPTP block inactive and NR3A LBD binder inactive.
